Data set [1] has as its target T1, Neuropeptide Y receptor type 5 (Homo sapiens, UniProt Q15761).
T1 sequence (Q15761 whole entry): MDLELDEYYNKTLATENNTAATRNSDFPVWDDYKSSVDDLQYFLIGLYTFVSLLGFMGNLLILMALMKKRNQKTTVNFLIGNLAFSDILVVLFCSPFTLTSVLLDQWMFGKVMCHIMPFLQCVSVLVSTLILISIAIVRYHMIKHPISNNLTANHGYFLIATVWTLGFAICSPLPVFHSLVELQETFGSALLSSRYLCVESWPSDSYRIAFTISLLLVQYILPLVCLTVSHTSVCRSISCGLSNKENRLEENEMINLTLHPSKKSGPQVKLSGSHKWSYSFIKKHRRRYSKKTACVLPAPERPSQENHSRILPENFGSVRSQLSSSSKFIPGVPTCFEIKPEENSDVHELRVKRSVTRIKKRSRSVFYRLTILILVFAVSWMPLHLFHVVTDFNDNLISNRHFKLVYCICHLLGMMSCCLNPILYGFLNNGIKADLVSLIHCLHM
Kind of data set: Displacement of [125I]PYY from human recombinant neuropeptide Y5 receptor expressed in thymidine kinase-deficient mouse LM cells. Format: cell-based. In outline: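 [125I]PYY displacement in membranes of LMtk- cells expressing recombinant human Y5 receptor; IC50 determined.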
For orientation: Displacement assays read how much labelled ligand stays bound in the presence of the test substance.

Data set [2] is described as follows: Plasma concentration in Sprague-Dawley rat at 10 mg/kg, po after 2 hrs. Format: ADME, organism-based. Further details: dose 10 mg/kg, route oral. The gist of the method:
(§1)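 Rats dosed orally at 10 mg/kg; plasma, brain (nmol/g) and CSF levels measured 2 h post-dose. Brain-to-plasma and CSF-to-brain ratios were calculated from these levels.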

For a further data set, the system named is Brain. In words: Drug level in Sprague-Dawley rat brain at 10 mg/kg, po after 2 hrs. Format: ADME, organism-based. Further details: dose 10 mg/kg, route oral. The following applies: in vivo. In outline: as §1
Data set [3] can be described thus: Drug level in Sprague-Dawley rat cerebrospinal fluid at 10 mg/kg, po after 2 hrs. Further details: dose 10 mg/kg, route oral. Format: ADME, organism-based. The following applies: read-out: Drug uptake. In outline: as §1
The nature of data set [4]: Ratio of drug level in brain to plasma of Sprague-Dawley rat at 10 mg/kg, po after 2 hrs. Format: ADME, organism-based. Details: dose 10 mg/kg, route oral. The following applies: read-out: BPR. The gist of the method:
as §1

Data set [5] is described as follows: Ratio of drug level in cerebrospinal fluid to brain of Sprague-Dawley rat at 10 mg/kg, po after 2 hrs. The following applies: in vivo. Details: dose 10 mg/kg, route oral. Format: ADME, organism-based, CSF/Brain. The gist of the method: as §1
In data set [6] the target is T1, Neuropeptide Y receptor type 5. In words: Antagonist activity at human recombinant neuropeptide Y5 receptor expressed in thymidine kinase-deficient mouse LM cells assessed as inhibition of neuropeptide-induced increase in intracellular calcium level. Format: functional, cell-based. For orientation: Calcium assays in cells follow changes in intracellular calcium, usually with a dye or a luminescent sensor.

For data set [7], the target named is T2, Neuropeptide Y receptor type 1 (Homo sapiens) (UniProt P25929).
T2 sequence (whole entry): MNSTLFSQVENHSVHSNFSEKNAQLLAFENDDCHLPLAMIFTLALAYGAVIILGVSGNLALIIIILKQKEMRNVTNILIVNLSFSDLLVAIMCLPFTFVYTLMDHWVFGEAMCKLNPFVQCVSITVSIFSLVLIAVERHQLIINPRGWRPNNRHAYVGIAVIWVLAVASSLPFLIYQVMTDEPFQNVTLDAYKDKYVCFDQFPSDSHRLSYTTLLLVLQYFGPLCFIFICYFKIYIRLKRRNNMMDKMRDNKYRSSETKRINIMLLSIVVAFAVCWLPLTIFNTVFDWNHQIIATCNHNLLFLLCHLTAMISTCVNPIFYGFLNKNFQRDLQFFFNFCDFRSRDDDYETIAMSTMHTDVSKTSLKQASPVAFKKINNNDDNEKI
In words: Binding affinity to human neuropeptide Y1 receptor.

Data set [8] deals with T3, Neuropeptide Y receptor type 2 (Homo sapiens) (UniProt P49146).
T3 sequence (whole entry): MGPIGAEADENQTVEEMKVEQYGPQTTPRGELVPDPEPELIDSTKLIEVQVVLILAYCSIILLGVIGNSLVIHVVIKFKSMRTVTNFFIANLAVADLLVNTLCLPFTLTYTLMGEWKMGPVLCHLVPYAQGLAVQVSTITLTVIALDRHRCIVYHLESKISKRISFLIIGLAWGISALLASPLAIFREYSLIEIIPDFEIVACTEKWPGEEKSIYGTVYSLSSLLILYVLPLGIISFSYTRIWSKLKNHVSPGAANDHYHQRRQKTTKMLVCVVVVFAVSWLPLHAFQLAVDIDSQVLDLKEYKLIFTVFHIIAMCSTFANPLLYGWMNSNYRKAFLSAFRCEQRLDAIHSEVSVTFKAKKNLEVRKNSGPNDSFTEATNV
In words: Binding affinity to human neuropeptide Y2 receptor.

Data set [9] has as its target Neuropeptide Y receptor type 4 (Homo sapiens) (UniProt P50391). Kind of data set: Binding affinity to human neuropeptide Y4 receptor.
In data set [10] the test system is Rattus norvegicus. Kind of data set: Inhibition of D-Trp34NPY-induced food intake in Sprague-Dawley rat at 3 mg/kg, po administered 2 hrs before D-Trp34NPY challenge measured for 2 hrs. Format: functional. Further details: scale not given: the % may be the effect or the level left. The gist of the method:
(§2)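 Oral dosing 2 h before third-ventricle injection of D-Trp34NPY, with artificial CSF as vehicle control. Cumulative food intake was recorded over the following 2 h. Data are mean ± SEM, n = 7–8, with P < 0.05 versus the agonist-only group.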

Data set [11] has as its system Rattus norvegicus. Kind of data set: Inhibition of D-Trp34NPY-induced food intake in Sprague-Dawley rat at 10 mg/kg, po administered 2 hrs before D-Trp34NPY challenge measured for 2 hrs. Format: functional. Details: scale not given: the % may be the effect or the level left. In outline:
as §2

The subject of data set [12] is Rattus norvegicus. Kind of data set: Inhibition of D-Trp34NPY-induced food intake in Sprague-Dawley rat at 30 mg/kg, po administered 2 hrs before D-Trp34NPY challenge measured for 2 hrs. Format: functional. Details: scale not given: the % may be the effect or the level left. In outline:
as §2

Experimental findings from ChEMBL document CHEMBL1153312, “Discovery of substituted 2,4,4-triarylimidazoline derivatives as potent and selective neuropeptide Y Y5 receptor antagonists” (Bioorg Med Chem Lett, 2009) are described below.

The structures appear in SMILES notation.

Sequence of Neuropeptide Y receptor type 4 (Homo sapiens) (P50391 whole entry): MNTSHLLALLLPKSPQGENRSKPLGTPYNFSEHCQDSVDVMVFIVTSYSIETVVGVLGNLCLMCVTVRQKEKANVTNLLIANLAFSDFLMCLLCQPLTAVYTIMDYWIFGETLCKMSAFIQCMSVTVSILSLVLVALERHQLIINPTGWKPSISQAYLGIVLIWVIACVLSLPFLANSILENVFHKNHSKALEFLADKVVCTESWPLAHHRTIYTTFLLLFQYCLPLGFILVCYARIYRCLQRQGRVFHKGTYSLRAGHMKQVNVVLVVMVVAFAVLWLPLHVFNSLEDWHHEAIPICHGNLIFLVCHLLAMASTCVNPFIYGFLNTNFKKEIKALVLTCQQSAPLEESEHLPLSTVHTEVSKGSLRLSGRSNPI

A word on the IC50: it is the point on the concentration scale where inhibition reaches its midpoint. On to `N#Cc1ccnc(C2=NC(c3ccc(F)cc3)(c3ccc(F)cc3)CN2)c1`, for which the IC50 in data set [1] came to 2 nM. The concentration at 2 h in [2] was determined as 1300 nM; in [3], 25 nM. Also, the Drug uptake in the data set on Brain is on record as 6.4 nmol/g. Moreover, the Kp at 2 h in data set [4] worked out at 4.9. Also, in data set [5], the Ratio amounted to 0.004. Turning to `Fc1ccc(C2(c3ccc(F)cc3)CNC(c3cccnc3)=N2)cc1`, the IC50 in [1] amounted to 7.2 nM.

Consider `Fc1ccc(C2(c3ccc(F)cc3)CNC(c3cccc(C(F)(F)F)c3)=N2)cc1`, for which the IC50 in data set [1] turned out to be 6.2 nM. Same read-out and setting: next, `CN(C)c1cccc(C2=NC(c3ccc(F)cc3)(c3ccc(F)cc3)CN2)c1`: above 1000 nM; `Fc1ccc(C2(c3ccc(F)cc3)CNC(c3ccccc3Cl)=N2)cc1`: 630 nM; `Fc1ccc(C2(c3ccc(F)cc3)CNC(c3ccc(Cl)cc3)=N2)cc1`: 130 nM. On the same count and under the same terms, the figure for `Fc1ccc(C2(c3ccc(F)cc3)CNC(c3ccc(C(F)(F)F)cc3)=N2)cc1` is 160 nM. For `N#Cc1cccc(C2=NC(c3ccc(F)cc3)(c3ccc(F)cc3)CN2)c1`, in data set [1], the IC50 was 2.7 nM. Moreover, the concentration at 2 h turned out to be 1400 nM in data set [2] and 27 nM in data set [3]. In the data set on Brain, this compound gave a Drug uptake of 8.1 nmol/g. Besides, the Kp at 2 h in data set [4] was found to be 5.8. Further, the Ratio in data set [5] is listed as 0.003.

`N#Cc1cc(C2=NC(c3ccc(F)cc3)(c3ccc(F)cc3)CN2)ccn1`: in [1], the IC50 was determined as 4.8 nM.

With `CC(=O)c1cccc(C2=NC(c3ccc(F)cc3)(c3ccc(F)cc3)CN2)c1`, the IC50 in data set [1] was found to be 44 nM.

For `Fc1ccc(C2(c3ccc(F)cc3)CNC(c3cccc(Br)c3)=N2)cc1`, the half-maximal inhibitory concentration (IC50) in data set [1] was determined as 4.8 nM. Same read-out and setting: the figure for `N#Cc1cccc(C2=NC(c3ccc(F)cc3)(c3ccc(F)cc3)CN2)n1` is 39 nM. As for `OCc1cccc(C2=NC(c3ccc(F)cc3)(c3ccc(F)cc3)CN2)c1`, the IC50 in [1] was determined as 59 nM.

On to `Cc1cccc(C2=NC(c3ccc(F)cc3)(c3ccc(F)cc3)CN2)c1`, for which, in [1], the IC50 is 30 nM. Consider `Fc1ccc(C2(c3ccc(F)cc3)CNC(c3cccc(Cl)c3)=N2)cc1`, for which the IC50 in [1] came to 5.4 nM. The same measure, in the same setting: next, `Nc1cccc(C2=NC(c3ccc(F)cc3)(c3ccc(F)cc3)CN2)c1`: 300 nM; `Fc1ccc(C2(c3ccc(F)cc3)CNC(c3ccsc3)=N2)cc1`: 93 nM; `N#Cc1cncc(C2=NC(c3ccc(F)cc3)(c3ccc(F)cc3)CN2)c1`: 17 nM. Still for that read-out and setting: the figure for `CS(=O)(=O)c1cccc(C2=NC(c3ccc(F)cc3)(c3ccc(F)cc3)CN2)c1` is 9.2 nM; for `Fc1ccc(C2(c3ccc(F)cc3)CNC(c3cncnc3)=N2)cc1` it is 47 nM. The same measure, in the same setting: the figure for `Fc1ccc(C2(c3ccc(F)cc3)CNC(c3ccccn3)=N2)cc1` is 160 nM. As to `c1ccc(C2=NC(c3ccccc3)(c3ccccc3)CN2)cc1`, the IC50 in data set [1] was 54 nM. The same measure, in the same setting: the figure for `O=c1cccc(C2=NC(c3ccc(F)cc3)(c3ccc(F)cc3)CN2)[nH]1` is 8.1 nM; for `O=[N+]([O-])c1cccc(C2=NC(c3ccc(F)cc3)(c3ccc(F)cc3)CN2)c1` it is 4.3 nM; for `COc1cccc(C2=NC(c3ccc(F)cc3)(c3ccc(F)cc3)CN2)c1` it is 51 nM. Same read-out and setting: next, `Fc1ccc(C2(c3ccc(F)cc3)CNC(c3ccncc3)=N2)cc1`: 160 nM. On the same count and under the same terms, the figure for `O=Cc1cccc(C2=NC(c3ccc(F)cc3)(c3ccc(F)cc3)CN2)c1` is 8.7 nM; for `Fc1ccc(C2(c3ccc(F)cc3)CNC(c3ncccn3)=N2)cc1` it is 350 nM. On to `COC(=O)c1cccc(C2=NC(c3ccc(F)cc3)(c3ccc(F)cc3)CN2)c1`, for which the IC50 in data set [1] is 270 nM. For the compound `Fc1ccc(C2(c3ccc(F)cc3)CNC(c3ccccc3)=N2)cc1`, in data set [1], the IC50 turned out to be 32 nM. As for `Fc1ccc(C2(c3ccc(F)cc3)CNC(c3cccs3)=N2)cc1`, the IC50 in [1] amounted to 54 nM.

In the case of `Fc1ccc(C2(c3ccc(F)cc3)CNC(c3cccnn3)=N2)cc1`, the IC50 in [1] was 560 nM. As for `Fc1ccc(C2(c3ccc(F)cc3)CNC(c3cnccn3)=N2)cc1`, the IC50 in data set [1] turned out to be 4.3 nM; in data set [6], 2.4 nM. Further, the concentration at 2 h in data set [2] was 1200 nM; in [3] it was 64 nM. In addition, the Drug uptake in the data set with Brain worked out at 5.9 nmol/g. Further, the Kp at 2 h in data set [4] amounted to 4.9. For the same compound, the Ratio in data set [5] was determined as 0.01. In addition, the Activity in data set [7] is above 10 µM; in data set [8] it was above 10 µM; in [9], above 10 µM; with Rattus norvegicus [10], 20%; with Rattus norvegicus [11], 42%; in the data set with Rattus norvegicus [12], 60%. Turning to `Fc1ccc(C2(c3ccc(F)cc3)CNC(c3cccc(F)c3)=N2)cc1`, the IC50 in data set [1] was determined as 10 nM.
